ChEMBL document CHEMBL1153581, “Synthesis, antiviral and anticancer activity of some novel thioureas derived from N-(4-nitro-2-phenoxyphenyl)-methanesulfonamide” (Eur J Med Chem, 2009)
In brackets after ≈: the same amount, converted by molar mass.

Tests used:
[1] = tested on: HeLa; test: Cytotoxicity against human HeLa cells assessed as change in cell morphology; format: functional
In short: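 The minimum cytotoxic concentration (MCC) is the concentration causing a microscopically detectable alteration of cell morphology in the uninfected host cell culture.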

[2] = tested on: Human alphaherpesvirus 1; test: Antiviral activity against HSV1 KOS infected in HEL cells assessed as protection against virus-induced cytopathogenicity; format: functional; conditions: Human alphaherpesvirus 1, KOS
[3] = tested on: Human alphaherpesvirus 2; test: Antiviral activity against Herpes simplex virus 2 infected in HEL cells assessed as protection against in virus-induced cytopathogenicity; format: functional
[4] = tested on: Vesicular stomatitis virus; test: Antiviral activity against sVesicular stomatitis virus infected in HEL cells assessed as protection against virus-induced cytopathogenicity; format: functional
[5] = tested on: Human alphaherpesvirus 1; test: Antiviral activity against acyclovir-resistant thymidine kinase-deficient HSV1 KOS infected in human HEL cells assessed as protection against virus-induced cytopathogenicity; format: functional; conditions: Human alphaherpesvirus 1, KOS
[6] = tested on: Vesicular stomatitis virus; test: Antiviral activity against Vesicular stomatitis virus infected in human HeLa cells assessed as protection against virus-induced cytopathogenicity; format: functional
[7] = tested on: Coxsackievirus B4; test: Antiviral activity against Coxsackievirus B4 infected in human HeLa cells assessed as protection against virus-induced cytopathogenicity; format: functional; conditions: Enterovirus B
[8] = tested on: Respiratory syncytial virus; test: Antiviral activity against RSV infected in human HeLa cells assessed as protection against virus-induced cytopathogenicity; format: functional
[9] = tested on: Human respirovirus 3; test: Antiviral activity against Parainfluenza-3 virus infected in african green monkey Vero cells assessed as protection against virus-induced cytopathogenicity; format: functional
[10] = tested on: Mammalian orthoreovirus 1; test: Antiviral activity against Reovirus 1 infected in african green monkey Vero cells assessed as protection against virus-induced cytopathogenicity; format: functional
[11] = tested on: Sindbis virus; test: Antiviral activity against Sindbis virus infected in african green monkey Vero cells assessed as protection against virus-induced cytopathogenicity; format: functional
[12] = tested on: Coxsackievirus B4; test: Antiviral activity against Coxsackievirus B4 infected in african green monkey Vero cells assessed as protection against virus-induced cytopathogenicity; format: functional; conditions: Enterovirus B
[13] = tested on: Punta Toro virus; test: Antiviral activity against Punta Toro virus infected in african green monkey Vero cells assessed as protection against virus-induced cytopathogenicity; format: functional
[14] = Cytotoxicity against HEL cells assessed as change in cell morphology; format: cell-based; conditions: human
In short: (§1)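 HEL cell cultures examined under the microscope. Minimal cytotoxic concentration (MCC) is the concentration that causes a microscopically detectable alteration of cell morphology. Compounds were tested at subtoxic concentrations alongside the antiviral tests.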

[15] = Cytotoxicity against african green monkey Vero cells assessed as change in cell morphology; format: cell-based; conditions: chlorocebus sabaeus
In short: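 Vero cell cultures were used for the broad-spectrum antiviral screen. The MCC endpoint is the lowest concentration that causes a microscopically detectable alteration of cell morphology. Activity was called when 5 × MIC < MCC.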

[16] = tested on: Human betaherpesvirus 5; test: Antiviral activity against Cytomegalovirus AD169 infected in HEL cells assessed as reduction in virus plaque formation; format: functional, organism-based; conditions: Human betaherpesvirus 5, AD169, HEL
In short: (§2)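 Plaque reduction in HEL cells against CMV (AD-169, Davis) or VZV (TK⁺ OKA, TK⁻ 07/1), using a virus input of 20 PFU. EC50 is the concentration that reduced plaque formation by 50%.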

[17] = tested on: Cytomegalovirus; test: Antiviral activity against Cytomegalovirus Davis infected in HEL cells assessed as reduction in virus plaque formation; format: functional, organism-based; conditions: Human betaherpesvirus 5, Davis; in short: as §2
[18] = tested on: Human alphaherpesvirus 3; test: Antiviral activity against Varicella Zoster Virus OKA infected in HEL cells assessed as reduction in virus plaque formation; format: functional, organism-based; conditions: Human alphaherpesvirus 3, OKA; in short: as §2
[19] = tested on: Human alphaherpesvirus 3; test: Antiviral activity against thymidine kinase deficient Varicella Zoster Virus 07/1 infected in HEL cells assessed as reduction in virus plaque formation; format: functional, organism-based; conditions: Human alphaherpesvirus 3, 07/1, HEL; in short: as §2
[20] = Cytotoxicity against Cytomegalovirus infected HEL cells assessed as change in cell morphology; format: cell-based; conditions: human; in short: as §1
[21] = Cytotoxicity against Cytomegalovirus infected HEL cells assessed as reduction in cell growth; format: cell-based; conditions: human
[22] = Cytotoxicity against Varicella Zoster Virus infected human […] cells assessed as change in cell morphology; format: cell-based
[23] = Cytotoxicity against Varicella Zoster Virus infected human […] cells assessed as reduction in cell growth; format: cell-based
[24] = tested on: Human immunodeficiency virus 2; test: Antiviral activity against HIV-2 ROD infected human MT4 cells assessed as protection against virus-induced cytopathogenicity; format: functional, organism-based; conditions: Human immunodeficiency virus 2, ISOLATE ROD
In short: (§3)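 HIV-1 (IIIB) or HIV-2 (ROD) infection of MT-4 cells, scored as protection against virus-induced cytopathicity. IC50 was derived from protection.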

[25] = tested on: Human immunodeficiency virus 1; test: Antiviral activity against HIV-1 3B infected human MT4 cells assessed as protection against virus-induced cytopathogenicity; format: functional, organism-based; conditions: Human immunodeficiency virus 1, 3B; in short: as §3
[26] = Cytotoxicity against HIV-1 3B infected human MT4 cells; format: cell-based; conditions: HIV-1 3B-infected MT4 cells

Row | SMILES | MCC [1] [µg/mL] | MIC50 [2] [µg/mL] | MIC50 [3] [µg/mL] | MIC50 [4] [µg/mL] | MIC50 [5] [µg/mL] | MIC50 [6] [µg/mL] | MIC50 [7] [µg/mL] | MIC50 [8] [µg/mL] | MIC50 [9] [µg/mL] | MIC50 [10] [µg/mL] | MIC50 [11] [µg/mL] | MIC50 [12] [µg/mL] | MIC50 [13] [µg/mL] | MCC [14] [µg/mL] | MCC [15] [µg/mL] | EC50 [16] [µg/mL] | EC50 [17] [µg/mL] | IC50 [24] [µg/mL] | IC50 [25] [µg/mL] | CC50 [26] [µg/mL] | further results
1 | CCCNC(=S)Nc1ccc(NS(C)(=O)=O)c(Oc2ccccc2)c1 | 200 | > 40 | > 40 | > 40 | > 40 | > 40 | > 40 | 40 (≈ 105 µM) | > 8 | > 8 | > 8 | > 8 | > 8 | 200 | 40 | 54.7 (≈ 144 µM) | 54.7 (≈ 144 µM) | > 89.3 | > 89.3 | 89.3 (≈ 235 µM) | EC50 [18]: > 20 µg/mL; EC50 [19]: > 20 µg/mL; CC50 [20]: > 100 µg/mL; CC50 [21]: 56 µg/mL (≈ 148 µM); CC50 [22]: 100 µg/mL (≈ 263 µM); CC50 [23]: 56 µg/mL (≈ 148 µM)
2 | CNC(=S)Nc1ccc(NS(C)(=O)=O)c(Oc2ccccc2)c1 | > 100 | > 100 | > 100 | > 100 | > 100 | 100 (≈ 285 µM) | > 100 | > 100 | > 100 | > 100 | > 100 | > 100 | > 100 | > 100 | > 100 |  |  | > 125 | > 125 | > 125 | 
3 | CS(=O)(=O)Nc1ccc(NC(=S)NCCc2ccccc2)cc1Oc1ccccc1 | 40 | > 8 | > 8 | > 8 | > 8 | > 8 | > 8 | > 8 | > 1.6 | > 1.6 | > 1.6 | > 1.6 | > 1.6 | 40 | 8 | > 20 | > 20 | > 20.8 | > 20.8 | 20.8 (≈ 47.1 µM) | EC50 [18]: > 20 µg/mL; EC50 [19]: > 20 µg/mL; CC50 [20]: 100 µg/mL (≈ 226 µM); CC50 [21]: 48 µg/mL (≈ 109 µM); CC50 [22]: ≥ 100 µg/mL; CC50 [23]: 48 µg/mL (≈ 109 µM)
4 | CS(=O)(=O)Nc1ccc(NC(=S)NC2CCCCC2)cc1Oc1ccccc1 | 40 | > 8 | > 8 | > 8 | > 8 | > 8 | > 8 | > 8 | > 1.6 | > 1.6 | > 1.6 | > 1.6 | > 1.6 | 40 | 8 | > 4 | > 4 | > 35.3 | > 35.3 | 35.3 (≈ 84.1 µM) | EC50 [18]: > 20 µg/mL; EC50 [19]: > 0.8 µg/mL; CC50 [20]: 20 µg/mL (≈ 47.7 µM); CC50 [21]: 33.6 µg/mL (≈ 80.1 µM); CC50 [22]: ≥ 4 µg/mL; CC50 [23]: 82.4 µg/mL (≈ 196 µM)
5 | C=CCNC(=S)Nc1ccc(NS(C)(=O)=O)c(Oc2ccccc2)c1 | 200 | > 40 | > 40 | > 40 | > 40 | > 40 | > 40 | 40 (≈ 106 µM) | ≥ 24 | > 40 | > 40 | > 40 | > 40 | 200 | 200 | 54.7 (≈ 145 µM) | 54.7 (≈ 145 µM) | > 12.8 | > 87.2 | 101 (≈ 269 µM) | EC50 [18]: 58.5 µg/mL (≈ 155 µM); EC50 [19]: 49 µg/mL (≈ 130 µM); CC50 [20]: > 100 µg/mL; CC50 [21]: 82.4 µg/mL (≈ 218 µM); CC50 [22]: > 100 µg/mL; CC50 [23]: 82.4 µg/mL (≈ 218 µM)
6 | CS(=O)(=O)Nc1ccc(NC(=S)NCCc2ccc(Cl)cc2)cc1Oc1ccccc1 | 100 | > 100 | > 100 | > 100 | > 100 | > 20 | > 20 | > 20 | > 20 | > 20 | > 20 | > 20 | > 20 | > 100 | 100 |  |  | > 14.8 | > 14.8 | 14.8 (≈ 31.2 µM) | 
7 | CS(=O)(=O)Nc1ccc(NC(=S)NCc2ccccc2)cc1Oc1ccccc1 | 40 | > 8 | > 8 | > 8 | > 8 | > 8 | > 8 | > 8 | > 8 | > 8 | > 8 | > 8 | > 8 | 40 | 40 | > 4 | > 4 | > 18.3 | 20.1 (≈ 47.1 µM) | 61.6 (≈ 144 µM) | EC50 [18]: > 4 µg/mL; EC50 [19]: > 4 µg/mL; CC50 [20]: 20 µg/mL (≈ 46.8 µM); CC50 [21]: 45.2 µg/mL (≈ 106 µM); CC50 [22]: 20 µg/mL (≈ 46.8 µM); CC50 [23]: 45.2 µg/mL (≈ 106 µM)
